Measurements reported in ChEMBL document CHEMBL4689842, “EUbOPEN Chemogenomics Library wave 1” (2021).
Values joined by “and” are separate entries in the source; they are usually repeats but may differ in a detail not shown here. Equal entries are not always repeated.

How the values were obtained:
Format in all cases: toxicity, cell-based
Fibroblast [1] = assay: Multiplex assay against human fibroblast; settings: 1 µM, compound concentration 1 uM
How it was run: (§1)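 Phenotypes for tubulin, mitochondrial mass and membrane permeability are expressed as per cents of healthy-nucleus cells. Cells were stained live at seeding with Hoechst33342, BioTracker Green Microtubule Cytoskeleton Dye, MitoTracker Red and Annexin V Alexa Fluor 680, then imaged after compound addition on a CQ1 microscope at 37°C and 5% CO2. Machine-learning gating in CellPathfinder separated Hoechst high-intensity objects from normal cells, divided normal cells by nuclear state (healthy, pyknosed, fragmented) and divided pyknosed cells into mitotic or apoptotic.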

HEK-293T [2] = assay: Multiplex assay against HEK293T; settings: human, 1 µM, compound concentration 1 uM; how it was run: as §1;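 on Population Tubulin-Different-Phenotype (%): share of the cells with healthy nuclei that show this phenotype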
U2OS [3] = assay: Multiplex assay against U2OS; settings: human, 1 µM, compound concentration 1 uM; how it was run: as §1
HEK-293T [4] = assay: Incucyte cell viability with HEK293T; settings: human, 10 µM, compound concentration 10 uM; further: filed as whole numbers so only -1 and 0 and 1 occur
Fibroblast [5] = assay: Incucyte cell viability with human fibroblast; settings: 10 µM, compound concentration 10 uM; further: filed as whole numbers so only -1 and 0 and 1 occur
U2OS [6] = assay: Incucyte cell viability with U2OS; settings: human, 10 µM, compound concentration 10 uM; further: filed as whole numbers so only -1 and 0 and 1 occur
[7] = 0 h, replicate number 1, timepoint 0 hours
[8] = 6 h, replicate number 1, timepoint 6 hours
[9] = 12 h, replicate number 1, timepoint 12 hours
[10] = 18 h, replicate number 1, timepoint 18 hours
[11] = 24 h, replicate number 1, timepoint 24 hours

## Cc1cc(C)c(-n2ccn3nc(-c4cccnc4)cc23)cc1NC(=O)c1cc(C#N)cc(S(F)(F)(F)(F)F)c1 [BAY-826]
Fibroblast [1]; 12 h, replicate 1
  Population Apoptotic (%): 67% and 71%
  Population Fragmented Nuclei (%): 37% and 21%
  Population Healthy Nuclei (%): 48% and 63%
  Population Hoechst High Intensity Objects (%): 11% and 19%
  Population Mitochondria Different-Phenotype (%): 3% and 8%
  Population Mitotic Cells (%): 32% and 28%
  Population Normal (%): 88% and 80%
  Population Pyknosed Nuclei (%): 14% and 15%
  Total Cell Count: 241 and 313
Fibroblast [1]; 12 h, replicate 2
  Population Apoptotic (%): 50% and 91%
  Population Fragmented Nuclei (%): 55% and 58%
  Population Healthy Nuclei (%): 37% and 19%
  Population Hoechst High Intensity Objects (%): 23% and 34%
  Population Membrane Permeable-Phenotype (%): 20% and 36%
  Population Normal (%): 76% and 65%
  Population Pyknosed Nuclei (%): 7% and 21%
  Population Tubulin-Different-Phenotype (%): 30% and 54%
  Total Cell Count: 71 and 85
Fibroblast [1]; 24 h, replicate 1
  Population Apoptotic (%): 52% and 37%
  Population Fragmented Nuclei (%): 23% and 21%
  Population Healthy Nuclei (%): 54% and 63%
  Population Hoechst High Intensity Objects (%): 12% and 18%
  Population Mitochondria Different-Phenotype (%): 8% and 4%
  Population Mitotic Cells (%): 47% and 62%
  Population Normal (%): 87% and 81%
  Population Pyknosed Nuclei (%): 21% and 14%
  Total Cell Count: 231 and 326
Fibroblast [1]; 24 h, replicate 2
  Population Fragmented Nuclei (%): 54% and 59%
  Population Healthy Nuclei (%): 35% and 19%
  Population Hoechst High Intensity Objects (%): 36% and 28%
  Population Normal (%): 64% and 71%
  Population Pyknosed Nuclei (%): 10% and 20%
  Population Tubulin-Different-Phenotype (%): 29% and 58%
  Total Cell Count: 75 and 87
HEK-293T [2]; 12 h, replicate 1
  Population Apoptotic (%): 30%
  Population Fragmented Nuclei (%): 14% and 17%
  Population Healthy Nuclei (%): 56% and 57%
  Population Hoechst High Intensity Objects (%): 14% and 13%
  Population Membrane Permeable-Phenotype (%): 36% and 23%
  Population Mitochondria Different-Phenotype (%): 25% and 17%
  Population Mitotic Cells (%): 69%
  Population Normal (%): 85% and 86%
  Population Pyknosed Nuclei (%): 28% and 24%
  Population Tubulin-Different-Phenotype (%): 93% and 58%
  Total Cell Count: 624 and 510
HEK-293T [2]; 12 h, replicate 2
  Population Fragmented Nuclei (%): 4% and 6%
  Population Healthy Nuclei (%): 75% and 83%
  Population Hoechst High Intensity Objects (%): 3%
  Population Membrane Permeable-Phenotype (%): 34% and 17%
  Population Mitochondria Different-Phenotype (%): 32% and 19%
  Population Mitotic Cells (%): 79% and 93%
  Population Normal (%): 96%
  Population Pyknosed Nuclei (%): 20% and 9%
  Population Tubulin-Different-Phenotype (%): 98% and 82%
  Total Cell Count: 1184 and 1372
HEK-293T [2]; 24 h, replicate 1
  Population Apoptotic (%): 35% and 25%
  Population Fragmented Nuclei (%): 12% and 11%
  Population Healthy Nuclei (%): 66% and 76%
  Population Hoechst High Intensity Objects (%): 12% and 7%
  Population Membrane Permeable-Phenotype (%): 33% and 20%
  Population Mitochondria Different-Phenotype (%): 28% and 16%
  Population Mitotic Cells (%): 64% and 75%
  Population Normal (%): 87% and 92%
  Population Pyknosed Nuclei (%): 20% and 12%
  Population Tubulin-Different-Phenotype (%): 95% and 76%
  Total Cell Count: 622 and 545
HEK-293T [2]; 24 h, replicate 2
  Population Apoptotic (%): 9% and 14%
  Population Healthy Nuclei (%): 78% and 68%
  Population Hoechst High Intensity Objects (%): 4%
  Population Membrane Permeable-Phenotype (%): 22% and 17%
  Population Mitotic Cells (%): 90% and 85%
  Population Normal (%): 95%
  Population Tubulin-Different-Phenotype (%): 87%
  Total Cell Count: 2013 and 1166
U2OS [3]; 12 h, replicate 1
  Population Apoptotic (%): 68% and 80%
  Population Fragmented Nuclei (%): 11% and 8%
  Population Healthy Nuclei (%): 75% and 87%
  Population Hoechst High Intensity Objects (%): 4%
  Population Membrane Permeable-Phenotype (%): 45% and 44%
  Population Mitochondria Different-Phenotype (%): 41% and 26%
  Population Mitotic Cells (%): 31% and 20%
  Population Normal (%): 95%
  Population Pyknosed Nuclei (%): 13% and 5%
  Population Tubulin-Different-Phenotype (%): 99% and 93%
  Total Cell Count: 168 and 105
U2OS [3]; 12 h, replicate 2
  Population Apoptotic (%): 75% and 78%
  Population Fragmented Nuclei (%): 13% and 15%
  Population Healthy Nuclei (%): 81% and 69%
  Population Hoechst High Intensity Objects (%): 11% and 12%
  Population Membrane Permeable-Phenotype (%): 36% and 35%
  Population Mitochondria Different-Phenotype (%): 27% and 79%
  Population Mitotic Cells (%): 25% and 21%
  Population Normal (%): 88% and 87%
  Population Pyknosed Nuclei (%): 15%
  Population Tubulin-Different-Phenotype (%): 68% and 100%
  Total Cell Count: 85
U2OS [3]; 24 h, replicate 1
  Population Apoptotic (%): 50% and 85%
  Population Fragmented Nuclei (%): 9%
  Population Healthy Nuclei (%): 82% and 53%
  Population Hoechst High Intensity Objects (%): 5%
  Population Membrane Permeable-Phenotype (%): 36% and 51%
  Population Mitochondria Different-Phenotype (%): 44% and 78%
  Population Normal (%): 94%
  Population Tubulin-Different-Phenotype (%): 63%
  Total Cell Count: 134 and 155
U2OS [3]; 24 h, replicate 2
  Population Apoptotic (%): 80% and 70%
  Population Fragmented Nuclei (%): 19% and 10%
  Population Healthy Nuclei (%): 50% and 78%
  Population Hoechst High Intensity Objects (%): 13% and 9%
  Population Membrane Permeable-Phenotype (%): 56% and 28%
  Population Mitotic Cells (%): 19% and 30%
  Population Normal (%): 87% and 90%
  Population Pyknosed Nuclei (%): 29% and 11%
  Population Tubulin-Different-Phenotype (%): 100% and 48%
  Total Cell Count: 100 and 98
HEK-293T [4]; [7]
  Growth Rate: 0
HEK-293T [4]; [8]
  Growth Rate: 0
HEK-293T [4]; [9]
  Growth Rate: 0
HEK-293T [4]; [10]
  Growth Rate: 0
HEK-293T [4]; [11]
  Growth Rate: 0
Fibroblast [5]; [7]
  Growth Rate: 0
Fibroblast [5]; [8]
  Growth Rate: 1
Fibroblast [5]; [9]
  Growth Rate: 1
Fibroblast [5]; [10]
  Growth Rate: 1
Fibroblast [5]; [11]
  Growth Rate: 1
U2OS [6]; 0 h, replicate number 2, timepoint 0 hours
  Growth Rate: 0
U2OS [6]; [8]
  Growth Rate: 1
U2OS [6]; [9]
  Growth Rate: 0
U2OS [6]; [10]
  Growth Rate: 0
U2OS [6]; [11]
  Growth Rate: 0
